Experimental data as given in ChEMBL document CHEMBL4765319, “Identification of a new series of flavopiridol-like structures as kinase inhibitors with high cytotoxic potency” (Eur J Med Chem, 2020).
Blank lines part the entries; values can stand above or below the molecule they belong to.

Experiments:
[1] = species on record: Sus scrofa; assay: Inhibition of porcine GSK3alpha/beta assessed as residual activity at 1 uM in presence of ATP by ADP-glo luminescent assay relative to control
Summary of the method: (§1)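 Porcine brain GSK3α/β, native and affinity-purified. Assayed by ADP-Glo luminescence with 10 μM ATP and 0.010 μg/μl GS-1 peptide substrate. Buffer A: 10 mM MgCl2, 1 mM EGTA, 1 mM DTT, 25 mM Tris-HCl pH 7.5, 50 μg/ml heparin. Compound tested at 10 or 1 μM. Result is % of maximal activity versus DMSO control, mean of n = 2.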

[2] = species on record: Sus scrofa; assay: Inhibition of porcine GSK3alpha/beta assessed as residual activity at 10 uM in presence of ATP by ADP-glo luminescent assay relative to control; summary of the method: as §1
[3] = target: CDK9/cyclin T1 (Homo sapiens, UniProt P50750); assay: Inhibition of human CDK9/cyclin T in presence of ATP by ADP-glo luminescent assay; type: protein-complex assay
Summary of the method: (§2)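 Human kinases tested over roughly 0.0003–10 μM by ADP-Glo luminescence with 10 μM ATP, in duplicate. IC50 is taken from dose-response curves.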

[4] = test system: Leishmania major; assay: Inhibition of Leishmania major CK1 assessed as residual activity at 10 uM in presence of ATP by ADP-glo luminescent assay relative to control
[5] = test system: Plasmodium falciparum; assay: Inhibition of Plasmodium falciparum GSK3 assessed as residual activity at 1 uM in presence of ATP by ADP-glo luminescent assay relative to control
Summary of the method: (§3)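 Recombinant P. falciparum GSK3, bacterially expressed, in buffer A (10 mM MgCl2, 1 mM EGTA, 1 mM DTT, 25 mM Tris-HCl pH 7.5, 50 μg/ml heparin). Substrate 0.010 μg/μl GS-1 peptide, 10 μM ATP, ADP-Glo luminescence. Compound at 10 or 1 μM; % residual activity vs DMSO control, mean n = 2.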

[6] = test system: NCI-N87; assay: Antiproliferative activity against human NCI-N87 cells assessed as reduction in cell viability incubated for 72 hrs by CellTiter-Blue fluorescence assay; details: NCI-N87, 72 h
[7] = test system: Plasmodium falciparum; assay: Inhibition of Plasmodium falciparum GSK3 assessed as residual activity at 10 uM in presence of ATP by ADP-glo luminescent assay relative to control; summary of the method: as §3
[8] = target: T1, Cyclin-dependent kinase 5/CDK5 activator 1 (Homo sapiens) (UniProt Q00535+Q15078); assay: Inhibition of human CDK5/p25 assessed as residual activity at 1 uM in presence of ATP by ADP-glo luminescent assay relative to control; type: protein-complex assay
Summary of the method: (§4)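 Human kinases assayed by ADP-Glo luminescence with 10 μM ATP, compound at 10 or 1 μM. Activity is expressed as % of maximal activity relative to a DMSO control, mean n = 2.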

[9] = target: T2, CDK2/Cyclin A2 (Homo sapiens) (UniProt P24941+P20248); assay: Inhibition of human CDK2/cyclin A assessed as residual activity at 10 uM in presence of ATP by ADP-glo luminescent assay relative to control; type: protein-complex assay; summary of the method: as §4
[10] = target: T3, Glycogen synthase kinase-3 beta (Homo sapiens, UniProt P49841); assay: Inhibition of human GSK3beta in presence of ATP by ADP-glo luminescent assay; summary of the method: as §2
Target sequence in this assay (P49841 whole entry): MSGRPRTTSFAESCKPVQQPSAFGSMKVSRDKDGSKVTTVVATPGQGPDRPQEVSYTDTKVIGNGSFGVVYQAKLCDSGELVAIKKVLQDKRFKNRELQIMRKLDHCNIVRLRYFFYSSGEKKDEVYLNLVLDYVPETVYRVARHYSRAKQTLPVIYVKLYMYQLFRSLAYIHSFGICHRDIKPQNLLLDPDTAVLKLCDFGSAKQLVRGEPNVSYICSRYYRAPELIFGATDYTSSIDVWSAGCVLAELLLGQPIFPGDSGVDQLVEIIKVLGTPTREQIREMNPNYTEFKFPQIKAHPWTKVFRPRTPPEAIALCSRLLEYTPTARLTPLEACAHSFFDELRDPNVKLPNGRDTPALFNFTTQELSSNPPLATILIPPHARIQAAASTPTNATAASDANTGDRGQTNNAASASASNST

[11] = species on record: Sus scrofa; assay: Inhibition of porcine CK1delta/epsilon assessed as residual activity at 10 uM in presence of ATP by ADP-glo luminescent assay relative to control
[12] = test system: K562; assay: Antiproliferative activity against human K562 cells assessed as reduction in cell viability incubated for 72 hrs by CellTiter-Blue resazurin fluorescence assay; details: K562, 72 h
[13] = test system: SK-BR-3; assay: Antiproliferative activity against human SK-BR-3 cells assessed as reduction in cell viability incubated for 72 hrs by CellTiter-Blue fluorescence assay; details: SK-BR-3, 72 h
[14] = species on record: Sus scrofa; assay: Inhibition of porcine CK1delta/epsilon assessed as residual activity at 1 uM in presence of ATP by ADP-glo luminescent assay relative to control
[15] = test system: MIA PaCa-2; assay: Antiproliferative activity against human MIA PaCa-2 cells assessed as reduction in cell viability incubated for 72 hrs by CellTiter-Blue fluorescence assay; details: MIA PaCa-2, 72 h
[16] = test system: SK-OV-3; assay: Antiproliferative activity against human SKOV3 cells assessed as reduction in cell viability incubated for 72 hrs by CellTiter-Blue fluorescence assay; details: SK-OV-3, 72 h
[17] = target: T3, Glycogen synthase kinase-3 beta; assay: Inhibition of human GSK3beta assessed as residual activity at 1 uM in presence of ATP by ADP-glo luminescent assay relative to control; summary of the method: as §4
Target sequence in this assay (P49841 whole entry, looked up): as the sequence (P49841 whole entry) above

[18] = target: T2, CDK2/Cyclin A2 (Homo sapiens); assay: Inhibition of human CDK2/cyclin A assessed as residual activity at 1 uM in presence of ATP by ADP-glo luminescent assay relative to control; type: protein-complex assay; summary of the method: as §4
[19] = target: T4, CDK9/cyclin T1 (Homo sapiens) (UniProt O60563+P50750); assay: Inhibition of human CDK9/cyclin T assessed as residual activity at 10 uM in presence of ATP by ADP-glo luminescent assay relative to control; type: protein-complex assay; summary of the method: as §4
[20] = target: T4, CDK9/cyclin T1 (Homo sapiens); assay: Inhibition of human CDK9/cyclin T assessed as residual activity at 1 uM in presence of ATP by ADP-glo luminescent assay relative to control; type: protein-complex assay; summary of the method: as §4
[21] = test system: Leishmania major; assay: Inhibition of Leishmania major CK1 assessed as residual activity at 1 uM in presence of ATP by ADP-glo luminescent assay relative to control
[22] = target: T3, Glycogen synthase kinase-3 beta; assay: Inhibition of human GSK3beta assessed as residual activity at 10 uM in presence of ATP by ADP-glo luminescent assay relative to control; summary of the method: as §4
Target sequence in this assay (P49841 whole entry, looked up): as the sequence (P49841 whole entry) above

[23] = target: CDK2/Cyclin A2 (Homo sapiens, UniProt P24941); assay: Inhibition of human CDK2/cyclin A in presence of ATP by ADP-glo luminescent assay; type: protein-complex assay; summary of the method: as §2
[24] = target: T1, Cyclin-dependent kinase 5/CDK5 activator 1 (Homo sapiens); assay: Inhibition of human CDK5/p25 assessed as residual activity at 10 uM in presence of ATP by ADP-glo luminescent assay relative to control; type: protein-complex assay; summary of the method: as §4
[25] = test system: PC-3; assay: Antiproliferative activity against human PC-3 cells assessed as reduction in cell viability incubated for 72 hrs by CellTiter-Blue fluorescence assay; details: PC-3, 72 h
[26] = target: Cyclin-dependent kinase 5/CDK5 activator 1 (Homo sapiens, UniProt Q00535); assay: Inhibition of human CDK5/p25 in presence of ATP by ADP-glo luminescent assay; type: protein-complex assay; summary of the method: as §2
[27] = test system: HCT-116; assay: Antiproliferative activity against human HCT-116 cells assessed as reduction in cell viability incubated for 72 hrs by CellTiter-Blue fluorescence assay; details: HCT-116, 72 h

T1 sequence (Q00535 whole entry): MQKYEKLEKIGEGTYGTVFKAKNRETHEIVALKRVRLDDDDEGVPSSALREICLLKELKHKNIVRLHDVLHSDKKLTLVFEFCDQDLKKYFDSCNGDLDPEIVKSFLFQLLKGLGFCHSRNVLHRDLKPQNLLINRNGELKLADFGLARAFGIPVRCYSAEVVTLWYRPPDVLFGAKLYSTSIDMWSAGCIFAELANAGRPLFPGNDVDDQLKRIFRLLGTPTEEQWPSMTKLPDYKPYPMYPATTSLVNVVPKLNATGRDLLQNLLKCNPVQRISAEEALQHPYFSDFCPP
T1 sequence (Q15078 99-307 partner limits assumed): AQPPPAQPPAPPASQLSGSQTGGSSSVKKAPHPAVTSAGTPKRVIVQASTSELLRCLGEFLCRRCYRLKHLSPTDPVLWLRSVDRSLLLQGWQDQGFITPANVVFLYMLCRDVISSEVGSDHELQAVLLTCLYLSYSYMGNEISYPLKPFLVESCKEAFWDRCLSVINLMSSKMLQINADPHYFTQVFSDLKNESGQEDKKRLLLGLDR
Sequence of Cyclin-dependent kinase 5/CDK5 activator 1 (Q00535 whole entry): as the sequence (Q00535 whole entry) above
Sequence of Cyclin-dependent kinase 5/CDK5 activator 1 (Q15078 whole entry, further chain): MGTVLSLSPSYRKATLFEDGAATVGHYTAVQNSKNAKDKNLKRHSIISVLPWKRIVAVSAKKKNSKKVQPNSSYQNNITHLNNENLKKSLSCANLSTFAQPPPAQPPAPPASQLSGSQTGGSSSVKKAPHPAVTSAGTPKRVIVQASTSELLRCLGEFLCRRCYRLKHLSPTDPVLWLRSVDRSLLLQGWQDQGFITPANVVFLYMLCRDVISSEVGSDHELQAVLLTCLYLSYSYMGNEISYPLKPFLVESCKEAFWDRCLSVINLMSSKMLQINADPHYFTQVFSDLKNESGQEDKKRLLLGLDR
Sequence of CDK9/cyclin T1 (O60563 whole entry): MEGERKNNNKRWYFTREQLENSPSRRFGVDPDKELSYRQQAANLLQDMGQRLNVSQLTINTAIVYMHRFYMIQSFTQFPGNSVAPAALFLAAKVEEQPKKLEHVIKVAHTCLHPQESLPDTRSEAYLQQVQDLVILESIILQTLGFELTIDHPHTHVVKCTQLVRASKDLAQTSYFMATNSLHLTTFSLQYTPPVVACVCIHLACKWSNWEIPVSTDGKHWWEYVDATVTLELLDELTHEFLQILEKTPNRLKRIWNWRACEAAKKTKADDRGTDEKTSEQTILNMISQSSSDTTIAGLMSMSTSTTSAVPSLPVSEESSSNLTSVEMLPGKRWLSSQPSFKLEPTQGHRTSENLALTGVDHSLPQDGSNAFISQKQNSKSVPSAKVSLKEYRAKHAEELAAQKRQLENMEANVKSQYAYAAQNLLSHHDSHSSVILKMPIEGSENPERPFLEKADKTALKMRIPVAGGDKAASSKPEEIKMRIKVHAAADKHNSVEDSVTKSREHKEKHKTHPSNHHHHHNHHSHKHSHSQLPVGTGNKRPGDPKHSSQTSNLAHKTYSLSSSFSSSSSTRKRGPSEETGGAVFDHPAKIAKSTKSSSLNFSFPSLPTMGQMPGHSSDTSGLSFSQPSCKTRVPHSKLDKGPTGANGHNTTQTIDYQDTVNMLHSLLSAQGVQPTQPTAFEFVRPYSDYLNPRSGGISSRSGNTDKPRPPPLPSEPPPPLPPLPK
Sequence of CDK9/cyclin T1 (P50750 whole entry): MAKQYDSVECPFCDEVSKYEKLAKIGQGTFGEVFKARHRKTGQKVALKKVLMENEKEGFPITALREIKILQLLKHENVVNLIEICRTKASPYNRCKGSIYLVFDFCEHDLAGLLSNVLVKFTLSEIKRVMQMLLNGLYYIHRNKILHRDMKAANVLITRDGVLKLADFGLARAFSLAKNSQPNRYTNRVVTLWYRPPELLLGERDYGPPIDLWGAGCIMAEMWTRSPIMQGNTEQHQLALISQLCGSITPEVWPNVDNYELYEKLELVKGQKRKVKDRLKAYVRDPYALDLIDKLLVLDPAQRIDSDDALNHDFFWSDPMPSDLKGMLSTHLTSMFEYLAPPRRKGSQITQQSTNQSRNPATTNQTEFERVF

Activity [1]: 53% | Activity [2]: 11% | IC50 [3]: 9 nM | Activity [4]: 54% | Activity [5]: > 100% | Activity [7]: > 100% | Activity [8]: 10% | Activity [9]: 14% | IC50 [10]: 356 nM | Activity [11]: 43% | IC50 [12]: 300 nM | IC50 [13]: 352 nM | Activity [14]: 78% | IC50 [15]: 448 nM | IC50 [16]: 295 nM | Activity [17]: 25% | Activity [18]: 33% | Activity [19]: 0% | Activity [20]: 2% | Activity [21]: 88% | Activity [22]: 6% | IC50 [23]: 469 nM | Activity [24]: 5% | IC50 [25]: 243 nM | IC50 [26]: 195 nM | IC50 [27]: 173 nM
SMILES: CN1CC=C(c2c(O)cc(O)c3c(=O)cc(-c4ccc(Sc5nc(-c6ccccc6)c[nH]5)cc4)oc23)CC1
IC50 [6]: 4800 nM

IC50 [16]: 1200 nM
SMILES: COc1ccc2[nH]c(Sc3ccc(-c4cc(=O)c5c(O)cc(O)c(C6=CCN(C)CC6)c5o4)cc3)nc2c1

IC50 [16]: > 10000 nM
SMILES: CC(=O)N[C@H](CSc1ccc(-c2cc(=O)c3c(O)cc(O)c(C4=CCN(C)CC4)c3o2)cc1)C(=O)O

IC50 [16]: 2000 nM
SMILES: CN1CC=C(c2c(O)cc(O)c3c(=O)cc(-c4ccc(Sc5nc6ccccc6o5)cc4)oc23)CC1

IC50 [16]: 6850 nM
SMILES: CN1CC=C(c2c(O)cc(O)c3c(=O)cc(-c4ccc(SCCC(=O)NOC5CCCCO5)cc4)oc23)CC1 (configuration not stated)

IC50 [16]: 4300 nM
SMILES: COC(=O)[C@H](CO)NC(=O)[C@H](CSc1ccc(-c2cc(=O)c3c(O)cc(O)c(C4=CCN(C)CC4)c3o2)cc1)NC(=O)OCc1ccccc1

IC50 [16]: 7790 nM
SMILES: COC(=O)[C@@H](CSc1ccc(-c2cc(=O)c3c(O)cc(O)c(C4=CCN(C)CC4)c3o2)cc1)NC(=O)OC(C)(C)C

IC50 [16]: > 10000 nM
SMILES: CN1CC=C(c2c(O)cc(O)c3c(=O)cc(-c4ccc(S[C@@H]5O[C@@H](CO)C(O)C(O)[C@@H]5O)cc4)oc23)CC1 (single isomer, unassigned)

IC50 [16]: 2870 nM
SMILES: CC(=O)OC[C@@H]1O[C@@H](Sc2ccc(-c3cc(=O)c4c(O)cc(O)c(C5=CCN(C)CC5)c4o3)cc2)[C@@H](OC(C)=O)[C@H](OC(C)=O)[C@@H]1OC(C)=O

SMILES: CN1CC=C(c2c(O)cc(O)c3c(=O)cc(-c4ccc(SCCC(=O)NO)cc4)oc23)CC1
IC50 [16]: > 10000 nM

Activity [1]: 70% | Activity [2]: 16% | Activity [4]: 61% | Activity [5]: > 100% | Activity [7]: 70% | Activity [8]: 36% | Activity [9]: 11% | Activity [11]: 78% | IC50 [12]: 125 nM | IC50 [13]: 75 nM | Activity [14]: > 100% | IC50 [15]: 320 nM | IC50 [16]: 220 nM | Activity [17]: 50% | Activity [18]: 26% | Activity [19]: 1% | Activity [20]: 5% | Activity [21]: > 100% | Activity [22]: 10% | Activity [24]: 13%
SMILES: CN1CC[C@H](c2c(O)cc(O)c3c(=O)cc(-c4ccccc4Cl)oc23)[C@H](O)C1 [ALVOCIDIB]
IC50 [6]: 111 nM
